Data set [1] in a line: Prodrug activation in human HeLa cells assessed as increase in fluorescence at 10 uM after 8 hrs in presence of GSH by flow cytometric analysis. Format: cell-based. The method, boiled down:
(§1)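 Cells (10^5 per confocal dish) were seeded in DMEM overnight at 37 °C, 5% CO2. They were pretreated with 5 mM GSH in DMEM, or medium alone, for 2 h, then washed. Compound at 10 μM was added for 8 h. Intracellular fluorescence was read by confocal microscopy (excitation 633 nm) or by flow cytometry under the same conditions.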
In general terms: A flow cytometer gives signals particle by particle.

Data set [2] in a line: Prodrug activation in DMF at 10 uM incubated for 720 mins in presence of 2 uM GSH by fluorescence spectroscopic analysis. The conditions noted are these: 12 h.
The subject of data set [3] is A549. In words: Induction of ROS generation in human A549 cells at 10 uM incubated for 12 hrs irradiated with 20 mW cm^-2 light in presence of GSH by DCFH-DA staining based confocal laser scanning microscopic method. Format: functional, cell-based. The method, boiled down: (§2)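 Cells were seeded in confocal dishes overnight. Pretreatment was GSH 5 mM in DMEM for 2 h, or vitamin C 100 μM for 1 h, before compound at 10 μM for 12 h. DCFH-DA was added for 1 h, then 5 PBS washes and transfer to serum-free, phenol red-free DMEM. Cells were irradiated at 670 nm, 20 mW·cm⁻², for 3 min. Confocal imaging used λex 488 nm for DCF and 633 nm for the photosensitizer.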

Data set [4] relates to A549. In words: Cytotoxicity against human A549 cells assessed as reduction cell viability preincubated for 24 hrs in dark condition followed by irradiated with 20 mW cm^-2 light by MTT assay. Format: functional, cell-based. The method, boiled down: (§3)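 MTT assay. About 6000 cells per well were seeded and left overnight at 37 °C, 5% CO2. Compound was added at a range of concentrations in DMEM (1% DMSO, 0.05% Tween 80) for 24 h in the dark, then the medium was replaced. Irradiated wells received a 670 nm LED at 20 mW·cm⁻² for 2 min (2.4 J·cm⁻²); dark wells were not irradiated. Cells were incubated overnight, then MTT for 4 h, DMSO added, OD read at 490 nm. Three independent experiments, each in sextuplicate. IC50 is the concentration killing 50% of cells.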
(Formazan colour is commonly taken as a measure of viable cells.)

Data set [5] is described as follows: Prodrug activation in DMF at 10 uM incubated for 720 mins in presence of 10 mM GSH by fluorescence spectroscopic analysis. The following applies: 12 h.
The nature of data set [6]: Prodrug activation in human A549 cells assessed as increase in fluorescence at 10 uM after 8 hrs by flow cytometric analysis. Format: cell-based. The following applies: a549, 8 h. The method, boiled down: as §1
The nature of data set [7]: Prodrug activation in HELF cells assessed as increase in fluorescence at 10 uM after 8 hrs in presence of GSH by confocal laser scanning microscopic method. Format: cell-based. The following applies: human, primary lung fibroblast. The method, boiled down:
as §1

The nature of data set [8]: Prodrug activation in human A549 cells assessed as increase in fluorescence at 10 uM after 8 hrs by confocal laser scanning microscopic method. Format: cell-based. The following applies: a549, 8 h. The method, boiled down:
as §1

For data set [9], the system named is H22. Briefly: Photodynamic antitumor activity against mouse H22 cells implanted in Kunming mouse assessed as increase in apoptotic cells in tumour at 2 mg/kg, iv administered at […] post-implantation followed by irradiated with 100 mW/cm2 […] and measured up to 15 days by H and E staining based microscopic method. Format: functional, organism-based. The following applies: time 15.0 day. The method, boiled down: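 Mice carried subcutaneous H22 tumours of about 50 mm³ and were randomised into 5 groups of 5. They received saline or compound at 2 mg/kg (100 μL) i.v. on days 1, 4 and 7. Light groups were irradiated at 670 nm, 100 mW/cm², 12 h after each dose. Tumour volume and body weight were recorded daily for 15 days. Tumours were then excised and weighed, fixed in 4% paraformaldehyde, paraffin-embedded and H&E stained. Apoptotic and necrotic areas were scored microscopically.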

In data set [10] the test system is A549. In words: Induction of ROS generation in human A549 cells at 10 uM incubated for 12 hrs irradiated with 20 mW cm^-2 light in presence of vitamin C by DCFH-DA staining based confocal laser scanning microscopic method. Format: functional, cell-based. The method, boiled down:
as §2

Data set [11] deals with H22. Briefly: Cytotoxicity against mouse H22 cells assessed as reduction cell viability up to 10 uM after 24 hrs in dark condition by MTT assay. The data set is classed as cell-based. The following applies: h22, 24 h. The method, boiled down:
as §3

A short description of data set [12]: Photoactivity of compound in DMF assessed as singlet oxygen generation at 10 uM irradiated with 20 mW cm^-2 light by DMA based fluorescence assay. The data set is classed as functional.
Data set [13] is described as follows: Drug uptake in Kunming mouse implanted with H22 cells at 2 mg/kg, iv and measured up to 24 hrs by FMT assay. Format: ADME, organism-based. The following applies: in vivo. The method, boiled down: (§4)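 Mice carried subcutaneous back tumours from H22 cells (10^7 cells/mL, 100 μL), used at about 50 mm³. They received a single tail-vein injection of 2 mg/kg (200 μL), with saline as control, 3 mice per group. Whole-body fluorescence molecular tomography was taken at 0, 2, 6, 12 and 24 h. At 24 h, tumour, heart, liver, spleen, lung and kidney were imaged ex vivo.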

Data set [14] can be described thus: Prodrug activation in human HeLa cells assessed as increase in fluorescence at 10 uM after 8 hrs by flow cytometric analysis. The data set is classed as cell-based. The method, boiled down: as §1
Data set [15] is described as follows: Drug uptake in tumour of Kunming mouse implanted with H22 cells at 2 mg/kg, iv and measured up to 24 hrs by FMT assay. The data set is classed as ADME, organism-based, Neoplasm. The conditions noted are these: in vivo. The method, boiled down: as §4
Data set [16] is described as follows: Prodrug activation in mouse H22 cells assessed as increase in fluorescence at 10 uM after 8 hrs by confocal laser scanning microscopic method. The data set is classed as cell-based. The conditions noted are these: h22, 8 h. The method, boiled down:
as §1

The nature of data set [17]: Prodrug activation in HELF cells assessed as increase in fluorescence at 10 uM after 8 hrs by flow cytometric analysis. The conditions noted are these: human, primary lung fibroblast. The data set is classed as cell-based. The method, boiled down: as §1
The nature of data set [18]: Drug localization in lysosome of human A549 cells assessed as GSH mediated cleavage at 10 uM after 12 hrs by Lyso-Tracker Red dye based confocal laser scanning microscopic method. Format: ADME, subcellular. The following applies: a549, 12 h. The method, boiled down:
(§5)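 Cells were seeded in confocal dishes overnight, then given compound at 10 μM for 12 h. Staining was DAPI for 20 min, or Lyso-Tracker Red or Mito-Tracker Green for 60 min, followed by 5 PBS washes. Images were taken by confocal microscopy with excitation/detection of 405/425-475 nm (DAPI), 543/550-620 nm (Lyso) and 488/510-570 nm (Mito). Colocalization was judged from line intensity profiles.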

Data set [19] in a line: Prodrug activation in DMF assessed as pseudo-first-order kinetics at 10 uM incubated for 720 mins in presence of 10 mM GSH by fluorescence spectroscopic analysis. The following applies: 12 h.
A short description of data set [20]: Drug localization in nucleus of human A549 cells assessed as GSH mediated cleavage at 10 uM after 12 hrs by DAPI dye based confocal laser scanning microscopic method. Format: ADME, subcellular. The following applies: a549, 12 h. The method, boiled down:
as §5

A short description of data set [21]: Drug localization in mitochondria of human A549 cells assessed as GSH mediated cleavage at 10 uM after 12 hrs by Mito-Tracker Green dye based confocal laser scanning microscopic method. Format: ADME. The conditions noted are these: a549, 12 h. The method, boiled down: as §5

Structures are written as SMILES. The source made the active and inactive calls. The calls are words filed in the database; no cut-off is given here.

As to `COCCOCCOCCOc1ccc(/C=C/C2=[N+]3C(=C(c4ccc(OCc5cn(CCCCCCn6cc(COc7ccc(C8=C9C(C)=CC(/C=C/c%10ccc(N(C)C)cc%10)=[N+]9[B-](F)(F)n9c(/C=C/c%10ccc(N(C)C)cc%10)cc(C)c98)cc7)nn6)nn5)cc4)c4c(C)c(I)c(/C=C/c5ccc(OCCOCCOCCOC)cc5)n4[B-]3(F)F)C(C)=C2I)cc1`, the Drug metabolism result in data set [1], in data set [2], in data set [5], in data set [6], in data set [7] and in data set [8] was “Metabolite_Notdetected” throughout. The Drug metabolism result in data set [12] is reported as “Metabolite not detected”; in data set [14], “Metabolite_Notdetected”; in data set [16] it was “Metabolite_Notdetected”; in [17], “Metabolite_Notdetected”. Also, the outcome in the data set with A549 [3], in the data set with A549 [4] and with A549 [10] was inactive. Also, the result in the data set on H22 [9] was Active. Moreover, the Activity result in the data set with H22 [11] is “Non-Toxic”. The Drug uptake result in [13] and in data set [15] was “Active” in each case.
Turning to `COCCOCCOCCOc1ccc(/C=C/C2=[N+]3C(=C(c4ccc(OCc5cn(CCSSCCn6cc(COc7ccc(C8=C9C(C)=CC(/C=C/c%10ccc(N(C)C)cc%10)=[N+]9[B-](F)(F)n9c(/C=C/c%10ccc(N(C)C)cc%10)cc(C)c98)cc7)nn6)nn5)cc4)c4c(C)c(I)c(/C=C/c5ccc(OCCOCCOCCOC)cc5)n4[B-]3(F)F)C(C)=C2I)cc1`, the Drug metabolism entry in data set [1] is on record as “Metabolite_Detected”; in data set [6], “Metabolite_Detected”; in data set [7], “Metabolite_Detected”; in data set [8], “Metabolite_Detected”; in data set [12], “Metabolite not detected”; in data set [14], “Metabolite_Detected”. Moreover, the Drug metabolism entry in data set [16] was “Metabolite_Detected”; in data set [17], “Metabolite_Notdetected”. Moreover, the outcome with A549 [3] and with H22 [9] was Active. In addition, the IC50 in the data set on A549 [4] (A549, light or radiation study) stood at 440 nM. In addition, the Drug uptake entry in data set [18] is listed as “Active”; in data set [20], “Not Active”; in data set [21] it was “Active”; in data set [15], “Active”. Also, the outcome in the data set with A549 [10] was inactive. In addition, in the data set on H22 [11], the Activity entry was “Non-Toxic”. Besides, the K in data set [19] is recorded as 5.8 10^-3/min.

The IC50 is the concentration needed to halve the response being measured.
